# Source: ChEMBL document CHEMBL5316309, “Discovery of BAY-390, a Selective CNS Penetrant Chemical Probe as Transient Receptor Potential Ankyrin 1 (TRPA1) Antagonist” (J Med Chem, 2023)
# Activity calls are given as the source filed them.
# Assays:
# [1] = biological target: T1, Transient receptor potential cation channel subfamily A member 1 (Homo sapiens, UniProt O75762); assay: Antagonist activity at human wildtype TRPA1 channel expressed in CHO-K1 cells tagged with GCaMP6 by measuring calcium flux measured after […] by FLIPR tetra analysis; assay type: cell-based
# [2] = biological target: Transient receptor potential cation channel subfamily A member 1 (Rattus norvegicus, UniProt Q6RI86); assay: Antagonist activity at rat TRPA1 channel expressed in CHO-K1 cells tagged with GCaMP6 by measuring calcium flux measured after 10 mins by FLIPR tetra analysis; assay type: cell-based
# [3] = Mutagenecity in Salmonella typhimurium by Ames test; assay type: toxicity; details: salmonella sp.
# [4] = Lipophilicity, logD of compound; assay type: physicochemical; details: octanol/water
# Rattus norvegicus [5] = assay: Antiallodynic activity against spinal nerve ligation neuropathic pain Sprague-Dawley rat model assessed as paw withdrawal threshold administered at 30 mg/kg, po bid post SNL surgery; assay type: functional, organism-based; details: time <= 10.0 day, TDE = time-dependent effect
# Method in brief: (§1)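 Male Sprague Dawley rats, 100–120 g, had spinal nerve ligation under isoflurane. Oral dosing b.i.d. on days 15–24 post surgery in DMSO/Solutol/water 10/40/50 at 5 mL/kg; gabapentin 30 mg/kg q.d. as control. Von Frey up-and-down thresholds, blinded, on both hind paws at day 11 (baseline) and days 15, 18, 21, 24, 2 h after morning dose. Kruskal–Wallis with Dunn versus vehicle.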
# [6] = biological target: T1, Transient receptor potential cation channel subfamily A member 1; assay: Antagonist activity at human TRPA1 channel expressed in CHO-K1 cells tagged with GCaMP6 by measuring calcium flux measured after 10 mins by FLIPR tetra analysis; assay type: cell-based
# Plasma [7] = assay: Free plasma concentration in cinnamaldehyde induced nocifensive behaviour Sprague-Dawley rat treated with CFA for 24 hrs followed by compound addition at 10 mg/kg, po measured after 4.5 hrs; assay type: functional
# Method in brief: (§2)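 Unbound plasma level taken 4.5 h after oral dosing (3, 10, 30 mg/kg), given 24 h after intraplantar CFA in rats.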
# Rattus norvegicus [8] = assay: Anti-inflammatory activity in complete Freund's adjuvant induced mechanical hyperalgesia in Sprague-Dawley rat assessed as reduction of mechanical hyperalgesia treated with CFA for 24 hrs followed by compound addition at 30 mg/kg, po measured after 4 hrs by Dunnett's post hoc test; assay type: functional, organism-based
# Method in brief: (§3)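 Male Sprague Dawley rats, 175–200 g, given intraplantar CFA in one hind paw. Oral dose once 24 h later in 10% DMSO/40% Solutol/50% water. Paw withdrawal threshold to pressure measured blinded on CFA and contralateral paws before CFA, at 24 h (predrug) and 2 and 4 h postdose. Two-way repeated-measures ANOVA, then Dunnett versus vehicle.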
# Plasma [9] = assay: Free plasma concentration in cinnamaldehyde induced nocifensive behaviour Sprague-Dawley rat model treated at 3 to 30 mg/kg, po for 1 hr followed by cinnamaldehyde addition; assay type: functional; details: dose 3-30 mg/kg
# Method in brief: (§4)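 Free plasma level taken 1 h after oral dosing (3, 10, 30 mg/kg) in the rat intraplantar cinnamaldehyde nocifensive model.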
# Rattus norvegicus [10] = assay: Protective activity in cinnamaldehyde induced nocifensive behaviour Sprague-Dawley rat model assessed as reduction in paw licking treated with cinnamaldehyde followed compound addition at 3 to 30 mg/kg, po measured after 1 hr measured by Dunnert's post hoc test; assay type: functional, organism-based; details: dose 3-30 mg/kg
# Method in brief: (§5)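 Male Sprague Dawley rats, 175–200 g, dosed orally in 10% DMSO/40% Solutol/50% water 1 h before intraplantar injection of 50 μL cinnamaldehyde at 5 mM. Flinch number and licking duration scored blinded for 5 min. One-way ANOVA with Dunnett versus vehicle.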
# [11] = Fraction unbound in Sprague-Dawley rat; assay type: ADME
# [12] = Unbound brain concentration in spinal nerve ligation neuropathic pain Sprague-Dawley rat model administered at 30 mg/kg, po bid for 10 days from day 15 to day 24 post SNL surgery measured after 2 to 8 hrs of last dose
# Plasma [13] = assay: Unbound plasma concentration in spinal nerve ligation neuropathic pain Sprague-Dawley rat model administered at 90 mg/kg, po bid for 10 days from day 15 to day 24 post SNL surgery measured after […] of last dose; assay type: functional; details: time 242.5 hrs
# [14] = Fraction unbound in human; assay type: ADME
# [15] = Efflux ratio of permeability in human Caco2 cells; assay type: ADME, cell-based; details: caco-2
# Rattus norvegicus [16] = assay: Antiallodynic activity against spinal nerve ligation neuropathic pain Sprague-Dawley rat model assessed as reversal of mechanical allodynia administered at 30 mg/kg, po bid for 10 days from day 15 to day 24 post SNL surgery; assay type: functional, organism-based; details: time <= 10.0 day; method in brief: as §1
# Plasma [17] = assay: Unbound plasma concentration in spinal nerve ligation neuropathic pain Sprague-Dawley rat model administered at 30 mg/kg, po bid for 10 days from day 15 to day 24 post SNL surgery measured after […] of last dose; assay type: functional; details: time 242.5 hrs
# [18] = Unbound brain concentration in spinal nerve ligation neuropathic pain Sprague-Dawley rat model administered at 90 mg/kg, po bid for 10 days from day 15 to day 24 post SNL surgery measured after 2 to 8 hrs of last dose
# Plasma [19] = assay: Free plasma concentration in cinnamaldehyde induced nocifensive behaviour Sprague-Dawley rat treated with CFA for 24 hrs followed by compound addition at 30 mg/kg, po measured after 4.5 hrs; assay type: functional; method in brief: as §2
# Rattus norvegicus [20] = assay: Antiallodynic activity against spinal nerve ligation neuropathic pain Sprague-Dawley rat model assessed as reversal of mechanical allodynia administered at 90 mg/kg, po bid measured after 6 days post SNL surgery; assay type: functional, organism-based; details: time 6.0 day
# Rattus norvegicus [21] = assay: Anti-inflammatory activity in complete Freund's adjuvant induced mechanical hyperalgesia in Sprague-Dawley rat assessed as reduction of mechanical hyperalgesia treated with CFA for 24 hrs followed by compound addition at 10 to 30 mg/kg, po measured after 2 hrs by Dunnett's post hoc test; assay type: functional, organism-based; details: dose 10-30 mg/kg; method in brief: as §3
# Plasma [22] = assay: Free plasma concentration in cinnamaldehyde induced nocifensive behaviour Sprague-Dawley rat model at 10 mg/kg, po; assay type: functional; details: time 1 hrs; method in brief: as §4
# Rattus norvegicus [23] = assay: Protective activity in cinnamaldehyde induced nocifensive behaviour Sprague-Dawley rat model assessed as reduction in number of flinches treated with cinnamaldehyde followed compound addition at 3 to 30 mg/kg, po measured after 1 hr measured by Dunnert's post hoc test; assay type: functional, organism-based; details: dose 3-30 mg/kg; method in brief: as §5
# Rattus norvegicus [24] = assay: Reversal of complete Freund's adjuvant induced mechanical hyperalgesia in Sprague-Dawley rat assessed as paw withdrawal threshold treated with CFA for 24 hrs followed by compound addition at 3 to 30 mg/kg, po measured after 2 to 4 hrs by Dunnett's post hoc test; assay type: functional, organism-based; details: dose 3-30 mg/kg, time 2-4 hrs; method in brief: as §3
# [25] = Permeability form apical to basolateral side in human Caco2 cells; assay type: ADME, cell-based; details: caco-2
# [26] = Metabolic stability in rat hepatocytes; assay type: ADME, cell-based, Hepatocyte
# Plasma [27] = assay: Free plasma concentration in cinnamaldehyde induced nocifensive behaviour Sprague-Dawley rat treated with CFA for 24 hrs followed by compound addition at 3 mg/kg, po measured after 4.5 hrs; assay type: functional; method in brief: as §2
# [28] = Fraction unbound in guniea pig; assay type: ADME, Cavia porcellus; details: guinea pig
# [29] = Solubility of the compound in PBS buffer at pH 6.5; assay type: physicochemical
# Plasma [30] = assay: Free plasma concentration in cinnamaldehyde induced nocifensive behaviour Sprague-Dawley rat model treated with cinnamaldehyde followed compound addition at 3 to 30 mg/kg, po measured after 1 hr; assay type: functional; details: dose 3-30 mg/kg; method in brief: as §4
# [31] = Fraction unbound in mouse; assay type: ADME, organism-based; details: in vivo
# [32] = Metabolic stability in rat blood assessed as clearance; assay type: ADME, tissue-based
# T1 sequence (O75762 whole entry): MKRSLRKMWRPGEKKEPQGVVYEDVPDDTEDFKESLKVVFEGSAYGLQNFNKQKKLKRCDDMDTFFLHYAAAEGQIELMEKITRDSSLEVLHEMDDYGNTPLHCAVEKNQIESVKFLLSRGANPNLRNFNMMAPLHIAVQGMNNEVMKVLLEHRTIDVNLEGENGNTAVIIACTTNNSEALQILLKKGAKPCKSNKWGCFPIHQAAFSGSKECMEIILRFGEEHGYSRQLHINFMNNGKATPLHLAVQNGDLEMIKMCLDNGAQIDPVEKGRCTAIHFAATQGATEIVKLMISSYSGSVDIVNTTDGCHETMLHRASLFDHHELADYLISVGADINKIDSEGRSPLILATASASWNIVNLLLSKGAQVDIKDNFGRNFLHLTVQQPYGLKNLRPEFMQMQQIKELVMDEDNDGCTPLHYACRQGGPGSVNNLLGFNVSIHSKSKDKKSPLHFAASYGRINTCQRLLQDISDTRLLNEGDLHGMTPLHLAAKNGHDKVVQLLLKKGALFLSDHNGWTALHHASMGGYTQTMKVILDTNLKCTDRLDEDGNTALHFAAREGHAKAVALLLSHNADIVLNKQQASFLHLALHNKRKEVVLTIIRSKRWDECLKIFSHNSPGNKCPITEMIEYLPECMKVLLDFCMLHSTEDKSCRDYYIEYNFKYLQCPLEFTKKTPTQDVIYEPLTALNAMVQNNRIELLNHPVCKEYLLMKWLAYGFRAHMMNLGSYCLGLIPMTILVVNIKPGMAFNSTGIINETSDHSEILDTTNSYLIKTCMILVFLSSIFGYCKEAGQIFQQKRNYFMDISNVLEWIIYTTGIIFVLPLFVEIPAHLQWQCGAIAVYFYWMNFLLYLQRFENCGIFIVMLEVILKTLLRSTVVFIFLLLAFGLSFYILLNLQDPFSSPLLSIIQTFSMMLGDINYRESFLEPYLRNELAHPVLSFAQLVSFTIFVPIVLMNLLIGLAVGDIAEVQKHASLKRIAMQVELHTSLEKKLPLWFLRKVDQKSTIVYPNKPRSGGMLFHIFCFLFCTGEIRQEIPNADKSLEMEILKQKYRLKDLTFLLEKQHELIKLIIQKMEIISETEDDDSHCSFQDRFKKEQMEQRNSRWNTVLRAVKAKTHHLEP
# Sequence of Transient receptor potential cation channel subfamily A member 1 (Rattus norvegicus, UniProt Q6RI86) (Q6RI86 whole entry): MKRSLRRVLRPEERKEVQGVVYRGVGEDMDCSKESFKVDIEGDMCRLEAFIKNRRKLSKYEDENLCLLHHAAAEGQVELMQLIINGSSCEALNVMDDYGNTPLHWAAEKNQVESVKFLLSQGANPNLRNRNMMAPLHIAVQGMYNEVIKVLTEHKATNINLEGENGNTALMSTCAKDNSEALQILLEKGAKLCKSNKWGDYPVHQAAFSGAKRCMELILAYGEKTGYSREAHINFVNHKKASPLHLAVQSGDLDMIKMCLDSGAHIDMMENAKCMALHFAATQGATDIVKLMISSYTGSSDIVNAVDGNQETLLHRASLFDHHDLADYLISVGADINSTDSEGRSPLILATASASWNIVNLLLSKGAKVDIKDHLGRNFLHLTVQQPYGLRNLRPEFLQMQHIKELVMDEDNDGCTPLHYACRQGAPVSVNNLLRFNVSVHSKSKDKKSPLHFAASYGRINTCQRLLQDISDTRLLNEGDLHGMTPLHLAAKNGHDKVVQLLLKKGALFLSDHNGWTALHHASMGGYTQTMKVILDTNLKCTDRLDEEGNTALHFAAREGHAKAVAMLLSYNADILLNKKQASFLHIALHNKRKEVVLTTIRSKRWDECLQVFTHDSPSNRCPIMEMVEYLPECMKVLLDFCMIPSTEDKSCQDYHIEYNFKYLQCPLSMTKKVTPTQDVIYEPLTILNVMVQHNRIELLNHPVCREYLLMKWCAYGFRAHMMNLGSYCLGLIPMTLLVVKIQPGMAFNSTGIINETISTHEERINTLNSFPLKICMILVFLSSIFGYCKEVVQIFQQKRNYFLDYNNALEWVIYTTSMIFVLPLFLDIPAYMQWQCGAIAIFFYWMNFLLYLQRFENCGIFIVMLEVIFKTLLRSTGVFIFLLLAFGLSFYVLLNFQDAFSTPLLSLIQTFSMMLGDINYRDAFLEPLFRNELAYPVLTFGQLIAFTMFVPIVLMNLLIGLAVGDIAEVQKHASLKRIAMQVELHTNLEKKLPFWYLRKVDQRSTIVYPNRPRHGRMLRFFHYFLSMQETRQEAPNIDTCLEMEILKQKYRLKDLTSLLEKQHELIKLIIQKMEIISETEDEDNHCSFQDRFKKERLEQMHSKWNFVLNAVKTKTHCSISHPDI
compound,measurement,setting,value
Cc1cc2[nH]ncc2cc1-c1ccccc1C(F)(F)F,IC50,[1],0.014 µM
COCCCOc1cccc([C@H]2NC(=S)Nc3c2oc2ncccc32)c1,IC50,[1],0.067 µM
Cn1c(=O)c2c(CC(=O)Nc3nc(-c4ccc(F)c(C(F)(F)F)c4F)cs3)csc2n(C)c1=O,IC50,[1],6.8 µM
O[C@]1(C(F)(F)F)CCCC[C@H]1Cc1ccc(Cl)cn1,IC50,[2],> 25 µM
N#Cc1ccc(N[C@@H]2CCCC[C@]2(O)C(F)(F)F)cc1,IC50,[2],1.3 µM
same,Activity,[3],Non-Toxic
O[C@]1(C(F)(F)F)CCCC[C@H]1Nc1ccc(Cl)cc1,IC50,[2],0.118 µM
same,Activity,[3],Toxic
O=C1c2ccc(F)cc2CN1[C@@H]1CCCC[C@]1(O)C(F)(F)F,logD,[4],2.6
CN(c1ccc(F)cc1)[C@@H]1CCCC[C@]1(O)C(F)(F)F,logD,[4],3.9
same,IC50,[2],21 µM
CN([C@@H]1CCCC[C@]1(O)C(F)(F)F)S(=O)(=O)c1ccc(F)cc1,logD,[4],3.1
same,IC50,[2],16 µM
O=C(N[C@@H]1CCCC[C@]1(O)C(F)(F)F)c1ccc(F)cc1,IC50,[2],15 µM
C#CC(CC)(CC)NC(=O)c1cccnc1NC1CC(F)(F)C1,IC50,[1],0.001 µM
N#Cc1cc(C[C@@H]2CCCC[C@]2(O)C(F)(F)F)cs1,logD,[4],3.2
same,IC50,[2],0.62 µM
O[C@]1(C(F)(F)F)CCCC[C@H]1Nc1cccc(F)c1,IC50,[2],0.95 µM
same,Activity,[3],Non-Toxic
O[C@]1(C(F)(F)F)CCCC[C@H]1N1CCc2cc(F)ccc21,logD,[4],3.9
same,IC50,[2],10 µM
O[C@]1(C(F)(F)F)CCCC[C@H]1Nc1ccc(Cl)c(F)c1,IC50,[2],0.2 µM
same,Activity,[3],Non-Toxic
O[C@]1(C(F)(F)F)CCCC[C@H]1Nc1ccc(F)cn1,IC50,[2],6.3 µM
same,Activity,[3],Non-Toxic
O[C@]1(C(F)(F)F)CCCC[C@H]1Nc1ccc(Cl)c(Cl)c1,logD,[4],3.8
same,IC50,[2],0.65 µM
same,Activity,[3],Non-Toxic
O[C@]1(C(F)(F)F)CCCC[C@H]1Nc1ccc(F)c(Cl)c1,logD,[4],3.4
same,IC50,[2],0.68 µM
same,Activity,[3],Non-Toxic
O[C@]1(C(F)(F)F)CCCC[C@H]1Cc1ccncc1,IC50,[2],5.3 µM
O[C@]1(C(F)(F)F)CCCC[C@H]1Cc1cncc(Cl)c1,IC50,[2],> 25 µM
O[C@]1(C(F)(F)F)CCCC[C@H]1Cc1csc(Cl)c1,logD,[4],4.3
same,IC50,[2],0.13 µM
O[C@@]1(C(F)(F)F)CCCC[C@@H]1Cc1ccc(F)cc1,logD,[4],3.8
C[C@@H](C(=O)Nc1ccnc(-c2cnc(N3CCC[C@H]3C(F)(F)F)nc2)n1)n1cnc2c1c(=O)n(C)c(=O)n2C,IC50,[1],0.064 µM
O[C@]1(C(F)(F)F)CCCC[C@H]1Oc1ccc(F)cc1,logD,[4],3.5
same,IC50,[2],0.12 µM
O[C@]1(C(F)(F)F)CCCC[C@H]1Cc1ccc(Cl)nc1,logD,[4],3
same,IC50,[2],2.4 µM
O[C@]1(C(F)(F)F)CCCC[C@H]1Cc1ncc(Cl)s1,IC50,[2],1.2 µM
NCC1(CC(=O)O)CCCCC1,Activity,Rattus norvegicus [5],Tde
CC1(C)CCCC(O)(C(F)(F)F)C1Cc1cccc(C#N)c1 (mixture of isomers),IC50,[2],13 µM
same,IC50,[6],5.55 µM
CC1(C)CCCC(O)(C(F)(F)F)C1Cc1cccc(F)c1 (mixture of isomers),IC50,[2],3.8 µM
same,IC50,[6],0.75 µM
Cc1ccc(CC2C(C)(C)CCCC2(O)C(F)(F)F)cc1 (mixture of isomers),IC50,[2],> 12.5 µM
same,IC50,[6],1.27 µM
CC1(C)CCCC(O)(C(F)(F)F)C1Cc1ccc(Cl)cc1 (mixture of isomers),IC50,[2],11.5 µM
same,IC50,[6],0.34 µM
CC1(C)CCCC(O)(C(F)(F)F)C1Cc1ccc(C#N)cc1 (mixture of isomers),IC50,[2],7.57 µM
same,IC50,[6],0.39 µM
CC1(C)CCCC(O)(C(F)(F)F)C1Cc1ccc(F)cc1F (mixture of isomers),IC50,[2],> 10 µM
same,IC50,[6],1 µM
COc1ccc(CC2C(C)(C)CCCC2(O)C(F)(F)F)cc1 (mixture of isomers),IC50,[2],> 12.5 µM
same,IC50,[6],> 12.5 µM
COCCN(c1ccc(F)cc1)[C@@H]1CCCC[C@]1(O)C(F)(F)F (racemic),logD,[4],3.8
same,IC50,[2],3.8 µM
O[C@]1(C(F)(F)F)CCCC[C@H]1Nc1ccccc1 (racemic),IC50,[2],2.3 µM
N#Cc1ccc(NC2CCCCC2(O)C(F)(F)F)cc1C(F)(F)F (racemic),IC50,[2],> 25 µM
same,Activity,[3],Non-Toxic
same,IC50,[6],19 µM
OC(F)(F)[C@@]1(O)CCCC[C@H]1Cc1c[nH]c2ccccc12 (racemic),logD,[4],3.3
O[C@]1(C(F)(F)F)CCCC[C@H]1Nc1ccc(F)cc1 [BAY-390],logD,[4],3
same,Cp(f),Plasma [7],10 nM
same,Activity,Rattus norvegicus [8],Active
same,Cp(f),Plasma [9],115 nM
same,IC50,[1],0.035 µM
same,Activity,Rattus norvegicus [10],Active
same,fraction unbound,[11],0.06
same,unbound brain concentration,[12],33 nM
same,Cp(f),Plasma [13],201 nM
same,fraction unbound,[14],0.12
same,Ratio,[15],0.6
same,Activity,Rattus norvegicus [16],inactive
same,Cp(f),Plasma [17],115 nM
same,unbound brain concentration,[18],61 nM
same,Cp(f),Plasma [19],103 nM
same,Activity,Rattus norvegicus [20],Active
same,Activity,Rattus norvegicus [21],Active
same,Cp(f),Plasma [22],35 nM
same,Activity,Rattus norvegicus [23],Active
same,Activity,Rattus norvegicus [24],Active
same,permeability,[25],29.3 ×10⁻⁶ cm/s
same,Stability,[26],Stable
same,Cp(f),Plasma [27],7 nM
same,fraction unbound,[28],0.097
same,Activity,[3],Non-Toxic
same,solubility,[29],56 µg/mL
same,Cp(f),Plasma [30],10 nM
same,fraction unbound,[31],0.081
same,CL,[32],40 mL/min/kg
COc1cc(N[C@@H]2CCCC[C@]2(O)C(F)(F)F)ccc1F [BAY-9897],IC50,[2],> 25 µM
same,Activity,[3],Non-Toxic
same,IC50,[6],> 25 µM
